# Assay outcomes as filed in PubChem BioAssay.
# FLuc act counter: affects firefly luciferase, flagging false hits in luciferase stimulation screens; P08659; 200,000 tested, under 10 active; ATPlite luciferase biochemical, luminescence, 10 min; 0 = ATP-free wells, 1 = DMSO control; activation factor at 10 µM;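 active = luciferase activation factor, scaled between plate controls, of at least 2 with compound at 10 µM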
# Target sequence (P08659 whole entry, looked up): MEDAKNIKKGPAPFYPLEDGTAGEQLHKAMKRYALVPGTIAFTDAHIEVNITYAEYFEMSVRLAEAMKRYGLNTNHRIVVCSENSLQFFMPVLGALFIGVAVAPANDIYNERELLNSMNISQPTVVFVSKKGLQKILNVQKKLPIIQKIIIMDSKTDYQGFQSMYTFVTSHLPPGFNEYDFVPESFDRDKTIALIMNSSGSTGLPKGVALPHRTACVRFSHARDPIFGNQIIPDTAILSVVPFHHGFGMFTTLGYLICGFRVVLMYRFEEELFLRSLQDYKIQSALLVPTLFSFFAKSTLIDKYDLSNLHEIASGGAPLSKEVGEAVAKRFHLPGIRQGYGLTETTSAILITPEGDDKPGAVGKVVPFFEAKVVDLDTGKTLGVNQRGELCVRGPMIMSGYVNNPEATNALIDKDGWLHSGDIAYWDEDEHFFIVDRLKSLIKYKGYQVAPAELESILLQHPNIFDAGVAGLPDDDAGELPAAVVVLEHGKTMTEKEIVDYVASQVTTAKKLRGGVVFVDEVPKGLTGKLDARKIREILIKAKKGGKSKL
#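 Assay system: Luciferase/luciferin detection reagent, cell-free biochemical luciferase assay / Read-out: luciferase activation / Benchmarks: No-ATP low control, compound-free enzyme-plus-ATP high control / Medium: PBS buffer for ATP / Detection: luminescence measurement of luciferase light output / Schedule: 10 min at ambient temperature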
# TRAIL sens C8: sensitizes caspase-8 expressing cells to TRAIL. NB7+C8 cells + TRAIL, ATPlite viability luminescence. inhibition (viability loss, TRAIL sensitization), % at 10 µM. 360,000 compounds, 1% hits;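 active = compounds causing at least 50% loss of cell viability in the single-dose screen, relative to plate controls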
# PPC-1+TRAIL kill: PPC-1 cancer cell killing with TRAIL present | PPC-1 cells + TRAIL, ATPLite viability luminescence | cell killing (% activity), % at 4 µM or 5 µM | 220,000 compounds, 0.41% hits | AID 1443;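 active = cell killing above 50% in the first pass at 4 µM, then a duplicate retest at 5 µM averaging 50% or more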
# FLuc inhib CS: inhibits firefly luciferase, flagging false hits in luciferase inhibition screens; P08659; ATPLite firefly luciferase biochemical luminescence, 10 min; inhibition, % at 10 µM; 200,000 compounds, 1.5% hits;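 active = inhibition above about 50% when tested at 10 µM, limit read from the data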
# NF-kB neuron act: compounds increasing NF-kB expression in human neuronal cells; NF-kB reporter expression; hits give high values; fold change at 12.5 µM; 190,000 compounds, 1.6% hits; AID 1239; in the data active = fold change above about 3.3
# APP 5'UTR act: APP 5'UTR luciferase reporter activation; AID 1276; activation, % at 2 µM; 190,000 compounds, 1% hits; SH-SY5Y APP 5'UTR luciferase reporter, luminescence; zero percent = DMSO vehicle wells;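 active = activation above a set limit, based on mean plus 3 SD of controls, cut at about 140% in these data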
# A number is an active result; – = inactive; · = not tested or not shown. Sampled rows, rich in hits. Any-hit rate of the full collection: about 2.2%.
SMILES,FLuc act counter,TRAIL sens C8,PPC-1+TRAIL kill,FLuc inhib CS,NF-kB neuron act,APP 5'UTR act
COc1ccc(-c2cc(O)cc(O)c2)cc1,–,–,–,–,3.8,–
O=C1/C(=C/Nc2ccc3c(c2)OCO3)CCc2ccccc21,–,85.8,–,94.5,–,152.9
Cc1ccc(C(=O)Nc2sc3c(c2C(=O)O)CCCC3)o1,·,–,·,·,·,·
CCCN(CCC)C(C(=O)Nc1cccc(OC)c1)c1ccccc1 (centres undefined),–,–,–,–,–,–
CCCCCCCC/C=C\CCCCCCCC(=O)O,·,–,–,·,·,·
COc1ccc2cc(C3CC=C(CO)CN3S(=O)(=O)c3ccccc3[N+](=O)[O-])n(C(=O)OC(C)(C)C)c2c1 (centres undefined),·,–,·,·,·,·
CCC(c1nnnn1-c1ccc2c(c1)OCCO2)N1CCN(C(C)=O)CC1 (centres undefined),·,–,·,·,·,·
CNc1ncnc2c1ncn2[C@H]1CN(Cc2ccc3c(c2)OCO3)C[C@@H](CO)O1,·,–,·,·,·,·
CCN(C(=O)COC(=O)c1cc(-c2ccc3cc(OC)ccc3c2)nc2ccccc12)C1CCS(=O)(=O)C1 (centres undefined),–,·,83.4,76.0,–,–
Cc1cc(C)c2sc(N(CCCN(C)C)C(=O)c3ccc(S(=O)(=O)N4CCCc5ccccc54)cc3)nc2c1,·,74,·,·,·,·
CC(=O)Oc1cccc(/C=c2\sc3nc(-c4ccco4)nn3c2=O)c1,–,–,–,89,–,–
O=C(c1ccccn1)N(Cc1ccco1)C1(C(=O)Nc2ccc(Br)cc2)CCCCC1,·,–,·,·,·,·
O=C(N/N=C/C1CCCCC1)c1ccccn1,–,–,–,–,–,139
CC(C)CC(NC(=O)c1ccc(Cl)cc1)C(=O)OCC(=O)c1ccc2c(c1)NC(=O)CO2 (centres undefined),–,73,–,–,–,–
COc1ccccc1-c1nc(-c2ccc(C)nc2OC)no1,–,–,–,–,–,–
CCc1nc2ccc(C(=O)Nc3cc(-c4ccccc4)ccc3OC)cn2c1N(C)C(=O)c1cccc(OC)c1,·,–,·,·,·,·
CCCOCc1ccc(O)c2ncccc12,·,–,–,·,·,·
COc1ccc2c(c1)CC/C(=C\Nc1ccc3c(c1)OCO3)C2=O,–,51.9,–,68.3,3.82,–
CCCNC(=O)C1(C)CCCN(Cc2c3ccccc3nn2C)C1 (centres undefined),·,–,·,·,·,·
CCOc1ccc2nc(NC(=S)NCc3ccccc3)sc2c1,–,–,–,–,–,–
CC(C(=O)O)c1ccc(N2Cc3ccccc3C2=O)cc1 (centres undefined),–,–,–,61.5,6.15,–
COc1ccc(C2=Nc3ccccc3N(C(=O)c3ccc(C(F)(F)F)cc3)C2C(=O)NCc2ccccc2)cc1 (centres undefined),·,–,·,·,·,·
CC(C)OCCc1cccc[n+]1[O-],·,–,·,·,·,·
CC(C)NC(=O)C1(C)Cc2c(-c3ccc(N(C)C)cc3)ccnc2O1 (centres undefined),·,–,·,·,·,·
COc1ccccc1-c1nnc(NC(=O)C(C)Sc2nncn2C)s1 (centres undefined),–,–,–,–,–,–
SMILES,FLuc act counter,TRAIL sens C8,PPC-1+TRAIL kill,FLuc inhib CS,NF-kB neuron act,APP 5'UTR act
COc1ccc(/C=N/Nc2cc(C)nc3ccc(Br)cc23)cc1,·,49,·,·,·,·
COc1ccc(C=CC(=O)c2ccc([N+](=O)[O-])cc2)cc1,·,–,·,·,·,·
CCN=c1scc(C)n1/N=C/c1cc(Br)c(O)c(Br)c1,–,–,–,–,–,–
O=C(NCc1ccco1)c1cc(-c2cccs2)on1,–,–,–,–,5.2,–
Cc1ccnc(NC(=O)c2ccc(Br)s2)c1,·,55,·,·,·,·
COCC(=O)Nc1nnc(-c2ccc(C(C)(C)C)cc2)s1,–,–,–,60.4,8.37,141.7
C/C(=N/OCc1ccc(Br)cc1)c1ccccn1,–,–,–,–,4,197
CCCCNC(=O)C[C@@H]1C[C@@]2(C(=O)OCC)CCC=C2N(Cc2ccc(Cl)cc2Cl)C1=O,·,–,·,·,·,·
CCCN(CCC)C(=O)C(CCC(=O)O)NC(=O)c1ccccc1 (centres undefined),–,–,–,–,–,–
CN(C)c1ccc(-c2nnc(-c3cccs3)o2)cc1,–,–,–,72,7.2,163
CN(C)CCCN(C(=O)c1ccc(S(=O)(=O)N2CCc3ccccc3C2)cc1)c1nc2ccc(F)cc2s1,·,85,·,·,·,·
NS(=O)(=O)c1cccc(NC(=O)/C=C/c2cccs2)c1,–,–,–,73,·,–
CCOC(=O)[C@]12CCC=C1N(CCC1=CCCCC1)C(=O)[C@H](CC(=O)NCCCCc1ccccc1)C2,·,–,·,·,·,·
COc1ccc(C(=O)/C=C/c2ccc(O)cc2)cc1,–,–,–,55.3,3.57,–
CC(/C=N\NC(=O)c1cc(C)oc1C)=C\c1ccccc1,–,–,–,76.3,–,–
CCC(=O)Nc1ccc(NC(=O)c2ccccn2)cn1,–,–,–,–,–,–
COC(=O)c1ccc(C(=O)OC)c(NC(=O)Cc2cccs2)c1,·,–,·,·,·,·
CC(=O)Nc1cc(-c2cccc(C(=O)NCCN(C)C)c2)cn2c(-c3cccc(C(F)(F)F)c3)cnc12,·,65,·,·,·,·
CCOc1ccc(N(C(=O)C2CCCO2)C2C=CS(=O)(=O)C2)cc1 (centres undefined),–,–,–,–,–,–
O=c1[nH][nH]c2c1[C@H](C1CCCC1)O[C@H](CCc1ccccc1)C2,·,–,·,·,·,·
NC(=O)NCCC1=CCCCC1,–,–,–,–,–,–
CCc1ccc(CNCc2ccc(F)cc2)cc1,–,–,66,–,–,–
O=C1OCCC1Sc1nnc(-c2ccc3c(c2)OCO3)o1 (centres undefined),–,–,–,60.0,–,–
CCCCCCOc1ccc(OC(=O)c2ccncc2)cc1,–,–,–,–,9.91,–
CC(C)c1nnc(NC(=O)c2sc3ccccc3c2Cl)s1,–,–,–,64,–,–
SMILES,FLuc act counter,TRAIL sens C8,PPC-1+TRAIL kill,FLuc inhib CS,NF-kB neuron act,APP 5'UTR act
O=[N+]([O-])c1cc(Cl)ccc1-c1nc(-c2ccccc2)no1,–,–,–,67,13,–
CCOc1cc(NC(=O)c2ccccn2)c(OCC)cc1NC(=O)c1ccccc1,–,–,·,–,–,–
S=c1[nH]nc(-c2ccccc2)n1/N=C/c1ccc(-c2ccccc2Cl)o1,–,–,–,–,4.5,–
c1ccc(COc2cccc(-c3cc4nc(NCCc5ccncc5)ccn4n3)c2)cc1,·,–,·,·,·,·
O=C(CN(c1cccc(C(F)(F)F)c1)S(=O)(=O)c1ccc(Cl)c([N+](=O)[O-])c1)NCc1ccc(F)cc1,–,–,63.1,–,–,–
COc1ccc(/C=C2\CCc3ccccc3C2=O)cc1OC,–,–,–,–,3.6,–
CCCc1ccc(OC(=O)c2cccs2)cc1,–,–,–,–,–,–
COC(=O)c1c(N(S(C)(=O)=O)S(C)(=O)=O)sc2c1CCN(c1ncc(C(F)(F)F)cc1Cl)C2,–,–,–,–,3.4,–
